The source of these data is ChEMBL document CHEMBL1155278, “3,4-Diaryl-isoxazoles and -imidazoles as potent dual inhibitors of p38alpha mitogen activated protein kinase and casein kinase 1delta” (J Med Chem, 2009).

Structures are written as SMILES.

Test [1] has as its target MAP kinase-activated protein kinase 2 (Homo sapiens) (UniProt P49137). In words: Inhibition of MAPKAPK2 assessed as residual activity at 10 uM by Cherenkov counting relative to control in presence of 20 uM ATP.
Test [2] concerns the target Serine/threonine-protein kinase N2 (Homo sapiens) (UniProt Q16513). In words: Inhibition of PRK2 assessed as residual activity at 10 uM by Cherenkov counting relative to control in presence of 5 uM ATP. An outline of the steps: (§1)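 Single-concentration profiling at 10 μM in a 78-kinase panel. Kinase activity is expressed as a percentage of control assays run without compound.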

Test [3] addresses Cyclin-dependent kinase 2/cyclin A (Homo sapiens) (UniProt P24941+P20248+P78396). Kind of test: Inhibition of CDK2/cyclin A assessed as residual activity at 10 uM by Cherenkov counting relative to control in presence of 20 uM ATP. The test is classed as protein-complex assay. An outline of the steps:
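Single-point profiling at 10 µM in a panel of 78 protein kinases. Kinase activity is expressed as a percentage relative to control assays without compound.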

For test [4], the target named is Dual specificity mitogen-activated protein kinase kinase 1 (Homo sapiens) (UniProt Q02750). Kind of test: Inhibition of MKK1 assessed as residual activity at 10 uM by Cherenkov counting relative to control in presence of 5 uM ATP.
The target of test [5] is SRSF protein kinase 1 (Homo sapiens) (UniProt Q96SB4). In words: Inhibition of SRPK1 assessed as residual activity at 10 uM by Cherenkov counting relative to control in presence of 50 uM ATP. The method, boiled down:
as §1

Test [6] deals with Myosin light chain kinase, smooth muscle (Homo sapiens) (UniProt Q15746). Kind of test: Inhibition of smooth muscle MLCK assessed as residual activity at 10 uM by Cherenkov counting relative to control in presence of 50 uM ATP. The method, boiled down: as §1
The target of test [7] is Serine/threonine-protein kinase pim-3 (Homo sapiens) (UniProt Q86V86). In words: Inhibition of PIM3 assessed as residual activity at 0.1 uM by Cherenkov counting relative to control in presence of 20 uM ATP. An outline of the steps:
(§2)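 Single-concentration selectivity screen at 0.1 μM against a panel of 76 protein kinases. Each kinase was run at an ATP level approximating its Km for ATP. Output is mean residual activity as % of the control assay without compound, n = 3 ± SD.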

For test [8], the target named is Mitogen-activated protein kinase 9 (Homo sapiens) (UniProt P45984). Kind of test: Inhibition of JNK2 assessed as residual activity at 0.1 uM by Cherenkov counting relative to control in presence of 20 uM ATP. An outline of the steps:
as §2

For test [9], the target named is Serine/threonine-protein kinase Nek6 (Homo sapiens) (UniProt Q9HC98). In words: Inhibition of NEK6 assessed as residual activity at 0.1 uM by Cherenkov counting relative to control in presence of 50 uM ATP. The method, boiled down:
as §2

Test [10] has as its target T1, Serine/threonine-protein kinase 3 (Homo sapiens) (UniProt Q13188).
T1 sequence (whole entry): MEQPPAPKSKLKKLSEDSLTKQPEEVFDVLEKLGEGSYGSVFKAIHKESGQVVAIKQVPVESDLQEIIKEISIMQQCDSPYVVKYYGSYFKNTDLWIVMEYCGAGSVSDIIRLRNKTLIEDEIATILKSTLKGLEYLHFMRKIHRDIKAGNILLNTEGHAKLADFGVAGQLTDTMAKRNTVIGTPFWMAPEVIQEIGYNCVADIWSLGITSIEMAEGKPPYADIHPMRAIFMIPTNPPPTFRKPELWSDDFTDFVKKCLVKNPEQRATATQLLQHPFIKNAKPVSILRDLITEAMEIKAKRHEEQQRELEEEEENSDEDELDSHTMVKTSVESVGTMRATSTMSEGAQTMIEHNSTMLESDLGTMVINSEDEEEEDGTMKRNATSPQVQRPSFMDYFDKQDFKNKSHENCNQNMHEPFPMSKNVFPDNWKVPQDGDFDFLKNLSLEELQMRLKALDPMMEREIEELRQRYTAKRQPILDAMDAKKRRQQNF
In words: Inhibition of MST2 assessed as residual activity at 0.1 uM by Cherenkov counting relative to control in presence of 20 uM ATP. An outline of the steps:
as §2

The target of test [11] is Tyrosine-protein kinase BTK (Homo sapiens) (UniProt Q06187). Kind of test: Inhibition of BTK assessed as residual activity at 0.1 uM by Cherenkov counting relative to control in presence of 50 uM ATP. The method, boiled down: (§3)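 Single-concentration screen at 0.1 µM across a panel of 76 protein kinases. Each kinase was run at an ATP concentration approximating its ATP Km. Results are % mean residual activity versus control assays without compound (n = 3 ± SD).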

The target in test [12] is Serine/threonine-protein kinase PAK 4 (Homo sapiens) (UniProt O96013). Kind of test: Inhibition of PAK4 assessed as residual activity at 0.1 uM by Cherenkov counting relative to control in presence of 5 uM ATP. An outline of the steps: as §2
In test [13] the target is Insulin-like growth factor 1 receptor (Homo sapiens) (UniProt P08069). In words: Inhibition of IGF1R assessed as residual activity at 0.1 uM by Cherenkov counting relative to control in presence of 5 uM ATP. The method, boiled down: as §3
Test [14] addresses Insulin receptor-related protein (Homo sapiens) (UniProt P14616). In words: Inhibition of IRR assessed as residual activity at 0.1 uM by Cherenkov counting relative to control in presence of 5 uM ATP. An outline of the steps:
as §2

Test [15] concerns the target T2, Protein kinase C zeta type (Homo sapiens) (UniProt Q05513).
T2 sequence (whole entry): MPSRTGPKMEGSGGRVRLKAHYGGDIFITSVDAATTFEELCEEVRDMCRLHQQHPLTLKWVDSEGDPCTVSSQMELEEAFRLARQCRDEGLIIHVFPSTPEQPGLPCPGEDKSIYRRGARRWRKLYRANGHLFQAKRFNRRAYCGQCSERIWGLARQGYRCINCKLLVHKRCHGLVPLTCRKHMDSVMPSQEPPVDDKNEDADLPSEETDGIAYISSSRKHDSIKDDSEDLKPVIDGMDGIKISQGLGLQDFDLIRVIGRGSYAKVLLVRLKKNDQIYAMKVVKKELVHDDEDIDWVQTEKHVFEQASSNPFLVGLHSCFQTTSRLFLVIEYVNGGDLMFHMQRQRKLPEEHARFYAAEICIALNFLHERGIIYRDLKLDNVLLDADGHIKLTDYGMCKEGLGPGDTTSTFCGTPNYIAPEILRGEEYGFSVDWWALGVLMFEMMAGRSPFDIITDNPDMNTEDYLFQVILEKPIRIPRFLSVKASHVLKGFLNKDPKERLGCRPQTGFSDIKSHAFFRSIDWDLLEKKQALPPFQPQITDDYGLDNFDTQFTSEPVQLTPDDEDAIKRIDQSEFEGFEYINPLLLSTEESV
In words: Inhibition of PKCzeta assessed as residual activity at 0.1 uM by Cherenkov counting relative to control in presence of 5 uM ATP. The method, boiled down: (§4)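 Single-concentration screen at 0.1 μM in a 76-kinase panel. ATP for each kinase was set near its Km for ATP. Residual activity is given as a percentage of control assays without compound, mean of n = 3 ± SD.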

The target of test [16] is Serine/threonine-protein kinase PLK1 (Homo sapiens) (UniProt P53350). In words: Inhibition of PLK1 assessed as residual activity at 0.1 uM by Cherenkov counting relative to control in presence of 5 uM ATP. An outline of the steps: as §4

Sequence of Dual specificity mitogen-activated protein kinase kinase 1 (Homo sapiens) (Q02750 whole entry): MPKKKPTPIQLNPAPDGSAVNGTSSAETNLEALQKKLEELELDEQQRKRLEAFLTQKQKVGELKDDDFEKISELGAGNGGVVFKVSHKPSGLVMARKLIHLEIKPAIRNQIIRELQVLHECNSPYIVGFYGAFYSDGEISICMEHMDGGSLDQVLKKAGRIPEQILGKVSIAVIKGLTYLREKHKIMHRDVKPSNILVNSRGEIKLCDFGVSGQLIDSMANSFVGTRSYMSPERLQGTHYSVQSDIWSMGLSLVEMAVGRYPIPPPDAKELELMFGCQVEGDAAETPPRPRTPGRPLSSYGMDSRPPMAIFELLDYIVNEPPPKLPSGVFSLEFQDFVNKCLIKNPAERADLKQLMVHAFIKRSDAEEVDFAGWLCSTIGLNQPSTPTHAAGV
Sequence of Myosin light chain kinase, smooth muscle (Homo sapiens) (Q15746 whole entry): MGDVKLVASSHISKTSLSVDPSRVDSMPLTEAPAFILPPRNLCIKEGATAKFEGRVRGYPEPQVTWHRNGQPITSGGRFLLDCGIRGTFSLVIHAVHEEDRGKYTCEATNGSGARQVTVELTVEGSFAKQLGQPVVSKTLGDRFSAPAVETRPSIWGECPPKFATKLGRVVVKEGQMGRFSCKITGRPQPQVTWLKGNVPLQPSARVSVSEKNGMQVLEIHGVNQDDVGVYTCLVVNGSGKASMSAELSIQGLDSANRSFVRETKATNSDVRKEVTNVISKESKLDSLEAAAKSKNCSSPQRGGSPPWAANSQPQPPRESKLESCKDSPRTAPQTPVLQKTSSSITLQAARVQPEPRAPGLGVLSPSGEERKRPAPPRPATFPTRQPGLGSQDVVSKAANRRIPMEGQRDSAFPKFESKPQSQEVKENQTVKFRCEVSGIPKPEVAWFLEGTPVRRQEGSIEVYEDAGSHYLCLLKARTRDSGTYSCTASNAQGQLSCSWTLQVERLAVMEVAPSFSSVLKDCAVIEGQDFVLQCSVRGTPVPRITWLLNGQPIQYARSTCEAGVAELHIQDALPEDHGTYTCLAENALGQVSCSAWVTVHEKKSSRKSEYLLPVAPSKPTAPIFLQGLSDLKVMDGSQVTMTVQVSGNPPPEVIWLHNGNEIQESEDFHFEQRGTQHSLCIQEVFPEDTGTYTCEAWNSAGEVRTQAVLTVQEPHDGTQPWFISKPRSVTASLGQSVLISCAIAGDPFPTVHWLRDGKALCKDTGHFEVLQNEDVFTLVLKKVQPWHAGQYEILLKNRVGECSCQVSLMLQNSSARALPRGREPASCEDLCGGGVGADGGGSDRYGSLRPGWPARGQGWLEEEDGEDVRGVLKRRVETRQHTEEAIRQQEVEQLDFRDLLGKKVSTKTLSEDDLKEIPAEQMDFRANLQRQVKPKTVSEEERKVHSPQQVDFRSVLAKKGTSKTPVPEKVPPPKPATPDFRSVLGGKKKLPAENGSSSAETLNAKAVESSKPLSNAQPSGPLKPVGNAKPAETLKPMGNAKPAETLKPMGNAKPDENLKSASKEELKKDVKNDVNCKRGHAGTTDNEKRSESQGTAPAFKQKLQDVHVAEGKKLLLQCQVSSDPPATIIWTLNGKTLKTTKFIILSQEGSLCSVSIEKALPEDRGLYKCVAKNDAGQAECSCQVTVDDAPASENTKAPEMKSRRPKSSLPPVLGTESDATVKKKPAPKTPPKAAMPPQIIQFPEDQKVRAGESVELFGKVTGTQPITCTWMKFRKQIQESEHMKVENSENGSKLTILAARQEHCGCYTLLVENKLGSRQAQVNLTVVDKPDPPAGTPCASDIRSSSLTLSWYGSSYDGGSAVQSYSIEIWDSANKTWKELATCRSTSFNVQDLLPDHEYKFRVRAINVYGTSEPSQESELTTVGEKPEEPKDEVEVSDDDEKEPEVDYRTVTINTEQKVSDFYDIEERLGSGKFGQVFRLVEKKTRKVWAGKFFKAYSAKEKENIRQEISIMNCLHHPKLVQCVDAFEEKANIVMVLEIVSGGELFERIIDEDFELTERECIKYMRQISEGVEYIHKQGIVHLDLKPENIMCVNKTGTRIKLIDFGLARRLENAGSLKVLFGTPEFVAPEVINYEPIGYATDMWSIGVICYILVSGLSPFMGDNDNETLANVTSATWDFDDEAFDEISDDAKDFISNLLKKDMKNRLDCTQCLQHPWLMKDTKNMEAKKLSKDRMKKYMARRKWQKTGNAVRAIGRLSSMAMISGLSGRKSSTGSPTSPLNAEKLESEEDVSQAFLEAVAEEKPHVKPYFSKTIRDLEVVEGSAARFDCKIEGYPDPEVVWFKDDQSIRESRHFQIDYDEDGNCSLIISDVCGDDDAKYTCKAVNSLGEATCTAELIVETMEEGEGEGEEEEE
Sequence of Mitogen-activated protein kinase 9 (Homo sapiens) (P45984 whole entry, looked up): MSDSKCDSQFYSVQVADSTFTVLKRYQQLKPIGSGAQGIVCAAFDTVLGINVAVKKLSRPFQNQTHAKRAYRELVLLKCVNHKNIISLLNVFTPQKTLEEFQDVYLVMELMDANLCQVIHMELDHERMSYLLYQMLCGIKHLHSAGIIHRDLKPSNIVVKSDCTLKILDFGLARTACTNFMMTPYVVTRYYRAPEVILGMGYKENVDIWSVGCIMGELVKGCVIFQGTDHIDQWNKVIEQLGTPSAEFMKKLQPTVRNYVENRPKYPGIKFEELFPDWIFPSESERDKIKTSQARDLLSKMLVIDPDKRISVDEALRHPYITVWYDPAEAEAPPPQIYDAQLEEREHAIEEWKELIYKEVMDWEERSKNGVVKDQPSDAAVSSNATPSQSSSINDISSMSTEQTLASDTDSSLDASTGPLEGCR
Sequence of Insulin-like growth factor 1 receptor (Homo sapiens) (P08069 31-736 limits assumed): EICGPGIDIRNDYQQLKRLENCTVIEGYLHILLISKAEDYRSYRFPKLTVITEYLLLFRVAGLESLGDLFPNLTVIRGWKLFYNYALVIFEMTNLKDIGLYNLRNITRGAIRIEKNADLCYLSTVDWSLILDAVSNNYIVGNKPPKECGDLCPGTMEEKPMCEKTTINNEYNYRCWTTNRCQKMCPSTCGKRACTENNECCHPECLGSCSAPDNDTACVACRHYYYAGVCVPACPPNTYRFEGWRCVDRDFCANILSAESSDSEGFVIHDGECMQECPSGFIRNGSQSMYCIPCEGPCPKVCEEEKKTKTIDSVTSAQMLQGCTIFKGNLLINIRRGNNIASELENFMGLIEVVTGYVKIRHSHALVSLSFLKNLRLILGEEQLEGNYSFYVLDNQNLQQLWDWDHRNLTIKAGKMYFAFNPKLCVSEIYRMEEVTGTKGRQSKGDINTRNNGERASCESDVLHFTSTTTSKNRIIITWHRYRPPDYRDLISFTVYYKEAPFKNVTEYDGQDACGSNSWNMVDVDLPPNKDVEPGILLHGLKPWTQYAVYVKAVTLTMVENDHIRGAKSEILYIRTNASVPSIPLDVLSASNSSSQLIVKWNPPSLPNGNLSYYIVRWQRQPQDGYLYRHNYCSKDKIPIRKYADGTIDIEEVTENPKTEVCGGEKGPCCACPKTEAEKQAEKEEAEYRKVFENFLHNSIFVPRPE
Sequence of Insulin-like growth factor 1 receptor (Homo sapiens) (P08069 741-1367 limits assumed): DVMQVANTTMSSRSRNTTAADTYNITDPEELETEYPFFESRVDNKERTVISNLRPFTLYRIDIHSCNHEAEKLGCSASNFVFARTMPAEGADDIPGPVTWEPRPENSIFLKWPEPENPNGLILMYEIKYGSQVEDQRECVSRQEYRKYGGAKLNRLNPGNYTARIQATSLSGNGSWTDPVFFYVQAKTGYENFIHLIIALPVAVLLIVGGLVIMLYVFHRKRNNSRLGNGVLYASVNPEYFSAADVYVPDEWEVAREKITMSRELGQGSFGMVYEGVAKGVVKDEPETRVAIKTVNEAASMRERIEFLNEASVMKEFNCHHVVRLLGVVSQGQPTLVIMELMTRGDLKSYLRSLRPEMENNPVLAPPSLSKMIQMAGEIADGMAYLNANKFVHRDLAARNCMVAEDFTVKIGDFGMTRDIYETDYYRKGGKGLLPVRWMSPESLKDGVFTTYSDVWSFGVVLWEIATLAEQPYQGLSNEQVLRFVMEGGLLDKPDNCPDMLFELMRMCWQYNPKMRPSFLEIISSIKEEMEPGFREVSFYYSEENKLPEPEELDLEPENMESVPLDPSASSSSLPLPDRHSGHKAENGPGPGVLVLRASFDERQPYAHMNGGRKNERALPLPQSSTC
Sequence of SRSF protein kinase 1 (Homo sapiens) (Q96SB4 whole entry): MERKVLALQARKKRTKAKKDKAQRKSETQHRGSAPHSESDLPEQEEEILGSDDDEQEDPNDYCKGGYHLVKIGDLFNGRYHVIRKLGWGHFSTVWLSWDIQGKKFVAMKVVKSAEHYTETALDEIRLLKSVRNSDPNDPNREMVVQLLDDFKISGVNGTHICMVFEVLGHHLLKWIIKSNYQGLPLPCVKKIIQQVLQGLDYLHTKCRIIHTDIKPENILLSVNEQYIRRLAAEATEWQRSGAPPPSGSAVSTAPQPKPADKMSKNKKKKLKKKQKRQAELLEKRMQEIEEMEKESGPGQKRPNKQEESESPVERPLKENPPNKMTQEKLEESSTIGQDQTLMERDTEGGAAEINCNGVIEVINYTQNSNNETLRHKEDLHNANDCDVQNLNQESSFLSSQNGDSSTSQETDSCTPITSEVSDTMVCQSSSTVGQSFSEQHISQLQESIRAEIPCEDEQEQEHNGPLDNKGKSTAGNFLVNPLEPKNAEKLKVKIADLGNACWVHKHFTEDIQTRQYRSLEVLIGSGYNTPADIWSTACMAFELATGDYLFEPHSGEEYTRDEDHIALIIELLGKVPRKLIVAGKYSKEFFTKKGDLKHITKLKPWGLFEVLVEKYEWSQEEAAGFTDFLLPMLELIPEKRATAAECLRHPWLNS

On to `CC(C)c1noc(-c2ccc(F)cc2)c1-c1ccncc1`, for which the Activity turned out to be 100% in test [1]; 98% in test [2]; 98% in [3]; 88% in [4]; 86% in [5]; 110% in test [6].
Turning to `CC(C)c1onc(-c2ccc(F)cc2)c1-c1ccncc1`, the Activity in [1] was found to be 105%; in test [2], 88%; in test [3], 96%; in [4] it was 76%; in test [5], 81%; in test [6], 99%.
Take `COc1ccc(/C=C/C(=O)Nc2cc(-c3[nH]c(SC)nc3-c3ccc(F)cc3)ccn2)c(OC)c1`: the Activity in test [7] was 81%; in test [8] it was 31%; in test [9] it was 90%; in test [10], 97%; in test [11] it was 92%; in test [12] it was 81%. Moreover, the Activity in test [13] amounted to 87%; in [14], 61%; in test [15], 79%; in test [16], 97%.
Turning to `COc1ccc(/C=C/C(=O)Nc2cc(-c3[nH]c([S+](C)[O-])nc3-c3ccc(F)cc3)ccn2)c(OC)c1` (configuration not stated), the Activity in test [7] amounted to 90%; in test [8] it was 12%; in test [9] it was 111%; in test [10], 112%; in [11], 105%; in test [12], 98%. Besides, the Activity was found to be 107% in [13], 83% in [14], 83% in [15] and 110% in test [16].
